Source: PubChem BioAssay (several laboratories)
The entries come from a sample that favours hits as a whole.
Avidin fluor – avidin bead compound fluorescence profile; Avidin beads, compound fluorescence 488/530 nm, flow cytometry; hits give high values; fluorescence (KMESF) at 10 µM; 220,000 compounds, 0.38% hits; in the data active means fluorescence above about 47
GSH bead fluor – compound fluoresces at 488/530 nm on GSH beads. GSH beads flow cytometry, compound fluorescence 488/530 nm; hits give high values. fluorescence (KMESF) at 10 µM. 190,000 compounds, 0.25% hits. AID 1776; in the data active means fluorescence above about 89;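 further: glutathione beads carrying GST-tagged Bcl family fusion proteins plus one bare bead set; values are compound well signal with DMSO vehicle wells as background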
PKD1 inh – blocks activity of human protein kinase D1; inhibition, % (no concentration beside the values); PKD1 kinase fluorescence polarization assay; AID 797; 200,000 compounds, 0.056% hits
Lmaj promast – Leishmania major promastigote growth inhibition | Leishmania major promastigotes, resazurin fluorescence viability | inhibition, % at 10 µM | 200,000 compounds, 9% hits;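 further: promastigotes grown with compound for 44 hours at 28 °C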
ABCB1 block – human ABCB1 inhibition, ABCG2 as counter-screen. P08183. inhibition, % at 6.6 µM. 190,000 compounds, 0.067% hits. AID 1326. CCRF-Adr cells, JC-1 efflux, flow cytometry; in the data active means inhibition above about 40%;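 further: 0% = vehicle and 100% = reference inhibitor; higher value means more JC-1 retained so stronger ABCB1 efflux block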
ABCG2 block – inhibitors of human ABCG2 transporter, ABCB1 counter-screen; Q9UNQ0; IgMXP3 cells, JC-1 efflux, flow cytometry; inhibition, % at 6.6 µM; 190,000 compounds, 0.1% hits; AID 1325;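 active means inhibition above 80%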;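 further: 0% = DMSO and 100% = nicardipine control wells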
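Test system: IgMXP3 cells (ABCG2) mixed with DDAO far-red-labelled CCRF-Adr cells (ABCB1). Reagent: JC-1 transporter substrate. Compound dosing: single test compound dose, 6.6 µM final. Times: 10 min compound exposure, 25 °C. Detection: flow cytometry of retained JC-1 fluorescence. Read-out basis: efflux inhibition in percent versus controls. Controls: nicardipine and DMSO wells.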
* marks the source's active call; other numbers are inactive results; / = no result shown. Unless noted, no stated cut-off is given here; in the data, active means inhibition above about 50%; inactive means the rest.

SMILES | Avidin fluor | GSH bead fluor | PKD1 inh | Lmaj promast | ABCB1 block | ABCG2 block
CCC1(N(C(C)=O)c2ccc(OC)cc2)C(=O)c2ccccc2C1=O | 17 | 26 | -5 | 6 | 0 | 0
O=C(N/N=C/c1ccc(OCC(=O)N2CCCCC2)cc1)c1ccccc1O | 22 | 15 | 6 | -6 | 1 | 24
Cc1cccc2c(N=Nc3ccc(S(=O)(=O)Nc4ccc(Cl)cc4)cc3[N+](=O)[O-])c(O)[nH]c12 | 10 | 15 | -1 | 53* | 0 | -7
CCC(C)NS(=O)(=O)c1ccc(OCC(=O)N2CCCC2)cc1 (configuration not stated) | 28 | 11 | -9 | -2 | 1 | 4
CCN(CC)S(=O)(=O)c1cccc(NC(=O)c2ccc(SC)cc2OC)c1 | 13 | 13 | 11 | 62* | 1 | 9
Cc1[nH]c2ccccc2c1/C=N/NC(=O)CCC(=O)NCc1ccccc1 | 14 | 11 | -3 | -4 | 0 | -1
CC(=O)n1cc([C@H]2C=C(C(=O)Nc3ccccc3)O[C@@H](OCCCCO)C2)c2ccccc21 | 6 | 21 | 1 | 54* | 4 | 3
CC1C(c2ccccc2)N(C)C(c2ccccc2)C(C)C1(O)C#Cc1ccccc1 (configuration not stated) | 13 | 9 | -1 | 69* | 1 | 5
Cc1nc(-n2[nH]c3c(c2=O)CCCC3)[nH]c(=O)c1Cc1ccccc1 | 36 | 14 | -7 | 96* | -1 | -2
O=C(CN1CCN(Cc2ccc3c(c2)OCO3)CC1)N1CCc2[nH]c3ccc(F)cc3c2C1 | 15 | 19 | -6 | 99* | 1 | 6
CC1(C)CC(NC(=O)C(Cl)(Cl)Cl)CC(C)(C)N1 | 5 | 13 | -1 | -4 | / | 1
S=C(NCCCN1CCOCC1)Nc1ccc(Cl)cc1 | 9 | 3 | 0 | 99* | 0 | 3
O=C(CCN1CCN(c2ccccc2)CC1)N/N=C/c1ccc(O)c(O)c1O | 9 | 6 | 4 | -7 | 0 | -5
Cc1ccc(S(=O)(=O)N/N=C\c2ccc([N+](=O)[O-])o2)cc1 | 16 | 30 | -1 | 87* | 1 | 3
O=C1C(Cc2ccc(Br)cc2)SC(=Nc2ccccc2)N1c1ccccc1 (configuration not stated) | 21 | 12 | 4 | 54* | 1 | 4
O=c1[nH]c2cc3c(cc2cc1CN(CCc1ccccc1)Cc1nnnn1C1CCCC1)OCCO3 | 33 | 12 | -4 | 29 | 0 | 1
O=C(CCSc1ccc(Cl)cc1)N1CCCCCC1 | 11 | 23 | -5 | -2 | 1 | 5
CCOC(=O)c1c(NC(=O)OC)sc(C(=O)N(CC)CC)c1C | 19 | 10 | 4 | 0 | 0 | 4
CCCS(=O)(=O)NCCc1cc2ccc(C)cc2[nH]c1=O | 5 | 88* | -11 | -1 | 0 | 1
CC(=O)N1CCN(CC(=O)Nc2sccc2C#N)CC1 | 6 | 9 | -13 | 1 | 0 | 2
O=c1oc2ccccc2c(O)c1/C=C1\C=Nc2ccccc21 | 24 | 52 | -6 | 100* | 0 | 0
CC(C)(C)OC(=O)CNC(=O)c1nc[nH]c1C(=O)NCC(=O)OC(C)(C)C | 8 | / | / | / | / | /
O=C(CSc1ccc(Cl)cc1)Nc1ccc(-c2nc3ccccc3[nH]2)cc1 | 14 | 15 | -8 | -6 | -1 | 1
CCN1CCN(c2cc(C)c3cc(NC(=S)N4CCN(c5ccccc5)CC4)ccc3n2)CC1 | 9 | 19 | -2 | 100* | 0 | 3
Cc1ccc(C2(c3ccc(C)cc3)CC2C(=O)Nc2ccc([N+](=O)[O-])cc2O)cc1 (configuration not stated) | 11 | 32 | -2 | 100* | -1 | -5
Cc1cccc(CS(=O)(=O)c2nnc([C@H](Cc3ccccc3)NC(=O)OC(C)(C)C)o2)c1 | 15 | 10 | -3 | 1 | 1 | 2
CC1C(=O)O[C@@H]2C[C@@H](C)[C@@H]3CCC(=O)[C@@]3(C)[C@@H](O)[C@H]12 (some centres not stated) | 13 | / | / | / | / | /
C#CC(=O)N(c1cc(OC)ccc1OC)C(C(=O)NC1CCCC1)c1cccs1 (configuration not stated) | 10 | 21 | 0 | 101* | 0 | 1
N=c1ccn(CC(=O)c2ccc(-c3ccccc3)cc2)cc1 | 10 | 19 | -5 | 99* | 0 | 3
COc1ccc(C(=O)C2CCCN(Cc3ccc4nonc4c3)C2)cc1OC (configuration not stated) | 3 | 10 | -4 | 89* | 4 | 5
